Laboratory results taken from ChEMBL document CHEMBL4715925, “Sulfamoylbenzamide-based Capsid Assembly Modulators for Selective Inhibition of Hepatitis B Viral Replication” (ACS Med Chem Lett, 2021).
One block for each compound: values may come before it. The source made the active and inactive calls. No cut-off for these calls is given here.

What was measured:
[1] = Tmax in Sprague-Dawley rat at 5 mg/kg, po by LC-MS/MS analysis; assay type: ADME, organism-based; settings: in vivo
How it was run: (§1)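 Male SD rats, 5 mg/kg given i.v. or p.o.; plasma concentration–time courses followed. Parameters: Tmax, Cmax, terminal T1/2, AUClast, AUC to infinity, total plasma clearance, Vss, oral bioavailability (Ft). Values are mean ± SD of at least three independent experiments.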

[2] = Metabolic stability in rat liver microsomes assessed as half life at 1 uM incubated for 30 mins by LC-MS/MS analysis; assay type: ADME, Microsome
How it was run: (§2)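 Phase-I stability in rat or human liver microsomes, given as % remaining after 30 min, with half-life also derived. n = 3, mean ± SD.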

[3] = Metabolic stability in rat liver microsomes assessed as compound remaining at 1 uM incubated for 30 mins by LC-MS/MS analysis; assay type: ADME, Microsome; settings: read-out: Stabilty; how it was run: as §2
[4] = target: T1, Cytochrome P450 1A2 (Homo sapiens, UniProt P05177); assay: Inhibition of human liver microsome CYP1A2 using phenacetin as substrate incubated for 20 mins by LC-MS/MS with HPLC analysis; assay type: ADME, microsomes
T1 sequence (P05177 whole entry): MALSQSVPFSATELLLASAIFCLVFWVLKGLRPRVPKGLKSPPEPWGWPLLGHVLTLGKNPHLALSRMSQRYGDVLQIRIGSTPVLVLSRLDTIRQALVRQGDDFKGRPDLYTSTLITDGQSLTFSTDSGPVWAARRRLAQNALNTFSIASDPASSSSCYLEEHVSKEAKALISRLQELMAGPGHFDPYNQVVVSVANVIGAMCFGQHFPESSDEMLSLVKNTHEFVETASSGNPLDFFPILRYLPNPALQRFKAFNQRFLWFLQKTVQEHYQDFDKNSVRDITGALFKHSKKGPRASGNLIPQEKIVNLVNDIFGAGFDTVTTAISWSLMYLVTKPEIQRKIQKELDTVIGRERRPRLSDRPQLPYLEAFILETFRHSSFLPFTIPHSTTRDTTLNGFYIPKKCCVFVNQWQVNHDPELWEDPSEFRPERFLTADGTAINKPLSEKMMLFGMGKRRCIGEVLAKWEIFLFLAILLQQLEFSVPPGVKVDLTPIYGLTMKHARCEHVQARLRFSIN
How it was run: (§3)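 Cocktail-substrate assay in human liver microsomes; IC50 reported for CYP1A2, 2C9, 2C19, 2D6 and 3A4. n = 3, mean ± SD.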

[5] = AUC (0 to infinity) in Sprague-Dawley rat at 5 mg/kg, iv by LC-MS/MS analysis; assay type: ADME, organism-based; design: time infinity, route intravenous, dose 5 mg/kg; settings: in vivo; how it was run: as §1
[6] = Half life in Sprague-Dawley rat at 5 mg/kg, iv by LC-MS/MS analysis; assay type: ADME, organism-based; settings: in vivo; how it was run: as §1
[7] = target: Voltage-gated inwardly rectifying potassium channel KCNH2 (Homo sapiens, UniProt Q12809); assay: Inhibition of human ERG by fluorescence polarization assay
Sequence of Voltage-gated inwardly rectifying potassium channel KCNH2 (Q12809 whole entry): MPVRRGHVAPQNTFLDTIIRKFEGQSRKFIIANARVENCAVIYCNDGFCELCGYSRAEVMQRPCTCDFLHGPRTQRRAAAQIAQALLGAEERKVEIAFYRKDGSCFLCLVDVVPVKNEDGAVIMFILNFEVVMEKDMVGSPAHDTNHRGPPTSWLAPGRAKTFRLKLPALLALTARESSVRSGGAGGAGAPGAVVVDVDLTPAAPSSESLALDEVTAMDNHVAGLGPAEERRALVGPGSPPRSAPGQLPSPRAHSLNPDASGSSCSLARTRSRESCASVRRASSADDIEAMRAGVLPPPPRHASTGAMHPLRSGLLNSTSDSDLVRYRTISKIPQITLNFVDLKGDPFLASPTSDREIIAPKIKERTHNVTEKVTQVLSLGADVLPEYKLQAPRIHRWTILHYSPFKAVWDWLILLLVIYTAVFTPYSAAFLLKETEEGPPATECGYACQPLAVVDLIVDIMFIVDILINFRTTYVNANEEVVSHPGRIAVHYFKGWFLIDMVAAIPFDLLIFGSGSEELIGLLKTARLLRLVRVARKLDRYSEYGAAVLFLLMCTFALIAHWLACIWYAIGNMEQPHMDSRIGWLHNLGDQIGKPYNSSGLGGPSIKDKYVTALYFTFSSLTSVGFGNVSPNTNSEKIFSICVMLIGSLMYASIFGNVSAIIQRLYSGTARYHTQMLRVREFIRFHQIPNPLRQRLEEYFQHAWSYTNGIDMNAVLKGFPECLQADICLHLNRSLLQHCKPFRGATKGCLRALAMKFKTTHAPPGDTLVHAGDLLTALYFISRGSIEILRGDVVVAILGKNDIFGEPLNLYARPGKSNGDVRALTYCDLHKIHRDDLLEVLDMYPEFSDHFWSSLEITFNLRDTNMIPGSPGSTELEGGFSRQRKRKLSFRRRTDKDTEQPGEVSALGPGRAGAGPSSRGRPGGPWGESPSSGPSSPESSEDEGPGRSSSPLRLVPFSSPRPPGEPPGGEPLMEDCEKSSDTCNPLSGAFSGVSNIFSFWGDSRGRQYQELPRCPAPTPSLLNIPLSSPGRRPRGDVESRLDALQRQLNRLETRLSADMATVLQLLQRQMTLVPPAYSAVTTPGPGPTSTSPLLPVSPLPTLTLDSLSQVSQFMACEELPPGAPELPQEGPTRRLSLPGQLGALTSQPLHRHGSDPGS

[8] = target: Cytochrome P450 2C9 (Homo sapiens, UniProt P11712); assay: Inhibition of human liver microsome CYP2C9 using tolbutamide as substrate incubated for 20 mins by LC-MS/MS with HPLC analysis; assay type: ADME, microsomes; how it was run: as §3
Sequence of Cytochrome P450 2C9 (P11712 whole entry): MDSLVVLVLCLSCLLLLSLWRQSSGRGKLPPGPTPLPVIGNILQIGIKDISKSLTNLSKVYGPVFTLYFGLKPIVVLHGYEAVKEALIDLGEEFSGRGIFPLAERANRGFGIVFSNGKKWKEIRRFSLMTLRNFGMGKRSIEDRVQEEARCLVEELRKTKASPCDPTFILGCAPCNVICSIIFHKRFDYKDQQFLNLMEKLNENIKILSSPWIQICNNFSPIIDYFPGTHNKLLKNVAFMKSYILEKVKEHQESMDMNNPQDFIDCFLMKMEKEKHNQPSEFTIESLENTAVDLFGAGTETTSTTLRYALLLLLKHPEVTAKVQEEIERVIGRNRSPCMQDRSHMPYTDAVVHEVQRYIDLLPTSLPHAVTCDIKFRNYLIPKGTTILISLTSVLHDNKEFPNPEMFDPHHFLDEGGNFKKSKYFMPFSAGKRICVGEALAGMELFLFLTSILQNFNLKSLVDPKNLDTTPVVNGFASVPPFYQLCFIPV

[9] = Cytotoxicity against human HepG2 2.2.15 cells assessed as reduction in cell viability incubated for 5 days by MTT assay; assay type: cell-based; settings: time 5 day
How it was run: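 HepG2.2.15 cells were incubated with compound, then cell viability was measured. Mean ± SD of three independent experiments.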

[10] = Volume of distribution at steady state in Sprague-Dawley rat at 5 mg/kg, iv by LC-MS/MS analysis; assay type: ADME, organism-based; settings: in vivo, read-out: Vdss; how it was run: as §1
[11] = system: Hepatitis B virus; assay: Antiviral activity against Hepatitis B genotype D virus infected in HepG2 2.2.15 cells assessed as inhibition of viral DNA incubated for 5 days by qPCR analysis; assay type: functional, cell-based; settings: HepG2 2.2.15, 120 h
How it was run: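 HepG2.2.15 cells were incubated with compound for 5 days. HBV DNA was then purified from the culture supernatant and quantified by real-time PCR.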

[12] = AUClast in Sprague-Dawley rat at 5 mg/kg, iv by LC-MS/MS analysis; assay type: ADME, organism-based; design: route intravenous, time 0 - last, dose 5 mg/kg; settings: in vivo; how it was run: as §1
[13] = target: Cytochrome P450 2D6 (Homo sapiens, UniProt P10635); assay: Inhibition of human liver microsome CYP2D6 using dextromethorphan as substrate incubated for 20 mins by LC-MS/MS with HPLC analysis; assay type: ADME, microsomes; how it was run: as §3
Sequence of Cytochrome P450 2D6 (P10635 whole entry): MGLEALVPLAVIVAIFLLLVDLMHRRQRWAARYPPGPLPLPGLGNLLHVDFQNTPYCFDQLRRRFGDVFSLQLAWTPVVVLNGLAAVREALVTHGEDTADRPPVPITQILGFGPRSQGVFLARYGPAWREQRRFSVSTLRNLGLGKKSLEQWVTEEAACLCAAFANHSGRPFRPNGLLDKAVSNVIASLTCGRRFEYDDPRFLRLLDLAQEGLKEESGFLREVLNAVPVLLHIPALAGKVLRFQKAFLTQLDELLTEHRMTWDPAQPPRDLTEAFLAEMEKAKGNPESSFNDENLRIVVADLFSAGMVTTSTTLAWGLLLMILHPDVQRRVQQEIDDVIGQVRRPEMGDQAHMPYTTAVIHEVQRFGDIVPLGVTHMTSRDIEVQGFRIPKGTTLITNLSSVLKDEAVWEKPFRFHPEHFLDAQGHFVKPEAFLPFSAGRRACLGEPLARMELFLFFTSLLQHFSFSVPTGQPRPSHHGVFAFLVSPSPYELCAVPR

[14] = target: Cytochrome P450 2C19 (Homo sapiens, UniProt P33261); assay: Inhibition of human liver microsome CYP2C19 using S-mephenytoin as substrate incubated for 20 mins by LC-MS/MS with HPLC analysis; assay type: ADME, microsomes; how it was run: as §3
Sequence of Cytochrome P450 2C19 (P33261 whole entry): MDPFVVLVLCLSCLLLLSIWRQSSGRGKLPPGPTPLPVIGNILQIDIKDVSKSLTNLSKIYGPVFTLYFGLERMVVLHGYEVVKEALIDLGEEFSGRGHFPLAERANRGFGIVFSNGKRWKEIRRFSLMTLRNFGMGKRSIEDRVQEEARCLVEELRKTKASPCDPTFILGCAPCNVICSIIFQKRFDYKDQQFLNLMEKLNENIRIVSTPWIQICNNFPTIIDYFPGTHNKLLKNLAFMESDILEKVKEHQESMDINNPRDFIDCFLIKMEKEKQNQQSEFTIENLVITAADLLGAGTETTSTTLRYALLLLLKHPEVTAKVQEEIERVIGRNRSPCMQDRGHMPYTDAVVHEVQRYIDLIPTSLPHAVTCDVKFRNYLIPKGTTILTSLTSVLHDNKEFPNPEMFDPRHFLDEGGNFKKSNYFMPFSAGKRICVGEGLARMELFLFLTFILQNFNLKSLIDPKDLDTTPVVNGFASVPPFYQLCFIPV

[15] = system: Hepatitis B virus; assay: Induction of recombinant Hepatitis B virus HBc (1-149)-His protein self-assembly expressed in Escherichia coli BL21 (DE3) assessed as short rod-shaped particles at 30 uM after 12 hrs of incubation by TEM analysis relative to control; settings: filed as modulator
[16] = Protein binding in rat plasma at 5 uM incubated for 4 hrs by LC-MS/MS analysis; assay type: ADME, cell-free; settings: read-out: PPB (converted)
[17] = Cmax in Sprague-Dawley rat at 5 mg/kg, po by LC-MS/MS analysis; assay type: ADME, organism-based; design: route oral, dose 5 mg/kg; settings: in vivo; how it was run: as §1
[18] = target: Cytochrome P450 3A4 (Homo sapiens, UniProt P08684); assay: Inhibition of human liver microsome CYP3A4 using […] as substrate incubated for 20 mins by LC-MS/MS with HPLC analysis; assay type: ADME, microsomes; how it was run: as §3
Sequence of Cytochrome P450 3A4 (P08684 whole entry): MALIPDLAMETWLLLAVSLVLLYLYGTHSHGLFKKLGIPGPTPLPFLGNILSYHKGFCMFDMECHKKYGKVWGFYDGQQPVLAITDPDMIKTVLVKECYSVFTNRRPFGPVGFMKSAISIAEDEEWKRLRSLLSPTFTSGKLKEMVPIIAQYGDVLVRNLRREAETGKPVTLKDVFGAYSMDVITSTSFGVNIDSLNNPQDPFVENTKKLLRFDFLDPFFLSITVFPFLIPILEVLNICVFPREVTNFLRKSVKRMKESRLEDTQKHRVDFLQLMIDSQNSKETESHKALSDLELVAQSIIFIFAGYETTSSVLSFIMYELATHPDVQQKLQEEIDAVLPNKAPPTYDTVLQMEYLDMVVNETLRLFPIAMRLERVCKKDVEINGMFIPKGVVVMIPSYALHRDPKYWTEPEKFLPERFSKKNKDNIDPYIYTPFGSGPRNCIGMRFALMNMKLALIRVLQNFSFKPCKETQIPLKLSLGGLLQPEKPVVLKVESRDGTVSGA

[19] = system: Hepatitis B virus; assay: Induction of recombinant Hepatitis B virus HBc (1-149)-His protein self-assembly expressed in Escherichia coli BL21 (DE3) assessed as spherical shaped particles at 30 uM after 12 hrs of incubation by TEM analysis relative to control; settings: filed as modulator
[20] = Metabolic stability in human liver microsomes assessed as compound remaining at 1 uM incubated for 30 mins by LC-MS/MS analysis; assay type: ADME, Microsome; settings: read-out: Stabilty; how it was run: as §2
[21] = system: Hepatitis B virus; assay: Induction of recombinant Hepatitis B virus HBc (1-149)-His protein self-assembly expressed in Escherichia coli BL21 (DE3) assessed as longer tubular shaped particles at 30 uM after 3 to 5 days of incubation by TEM analysis relative to control; settings: filed as modulator, time 3-5 day
[22] = system: Hepatitis B virus; assay: Induction of recombinant Hepatitis B virus HBc (1-149)-His protein self-assembly expressed in Escherichia coli BL21 (DE3) assessed as long rod-shaped particles at 30 uM after 3 to 5 days of incubation by TEM analysis relative to control; settings: filed as modulator, time 3-5 day
[23] = Metabolic stability in human liver microsomes assessed as half life at 1 uM incubated for 30 mins by LC-MS/MS analysis; assay type: ADME, Microsome; how it was run: as §2
[24] = system: Hepatitis B virus; assay: Induction of recombinant Hepatitis B virus HBc (1-149)-His protein self-assembly expressed in Escherichia coli BL21 (DE3) at 30 uM by TEM analysis relative to control; settings: filed as modulator, time 3-5 day, TDE = time-dependent effect
[25] = AUClast in Sprague-Dawley rat at 5 mg/kg, po by LC-MS/MS analysis; assay type: ADME, organism-based; design: time 0 - last, route oral, dose 5 mg/kg; settings: in vivo; how it was run: as §1
[26] = Stability in human plasma assessed as compound remaining at 5 uM incubated for 4 hrs by LC-MS/MS analysis; assay type: ADME, cell-free; settings: read-out: Stabilty
How it was run: (§4)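 Incubated in rat or human plasma at 37 °C for 4 h; result is % compound remaining. n = 3, mean ± SD.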

[27] = Half life in Sprague-Dawley rat at 5 mg/kg, po by LC-MS/MS analysis; assay type: ADME, organism-based; settings: in vivo; how it was run: as §1
[28] = Protein binding in human plasma at 5 uM incubated for 4 hrs by LC-MS/MS analysis; assay type: ADME, cell-free; settings: read-out: PPB (converted)
[29] = AUC (0 to infinity) in Sprague-Dawley rat at 5 mg/kg, po by LC-MS/MS analysis; assay type: ADME, organism-based; design: time infinity, route oral, dose 5 mg/kg; settings: in vivo; how it was run: as §1
[30] = Oral bioavailability in Sprague-Dawley rat at 5 mg/kg by LC-MS/MS analysis; assay type: ADME, organism-based; settings: in vivo; how it was run: as §1
[31] = Clearance in Sprague-Dawley rat at 5 mg/kg, iv by LC-MS/MS analysis; assay type: ADME, organism-based; settings: in vivo; how it was run: as §1
[32] = Stability in rat plasma assessed as compound remaining at 5 uM incubated for 4 hrs by LC-MS/MS analysis; assay type: ADME, cell-free; settings: read-out: Stabilty; how it was run: as §4
[33] = Selectivity index, ratio of CC50 for human […] cells to EC50 for Hepatitis B virus; assay type: toxicity; settings: read-out: Ratio CC50/EC50

Structure (SMILES): N#Cc1cc(NC(=O)c2cc(S(=O)(=O)N3CCC(O)CC3)c(F)cc2N)ccc1Cl
CC50 at 120 h [9]: > 900 µM | EC50 [11]: > 3.3 µM

Structure (SMILES): Nc1cc(F)c(S(=O)(=O)N2CCC(O)CC2)cc1C(=O)Nc1ccc(Cl)c(C(F)(F)F)c1
CC50 at 120 h [9]: 17.8 µM | EC50 [11]: > 3.3 µM

Structure (SMILES): Nc1cc(F)c(S(=O)(=O)N2CCC(O)CC2)cc1C(=O)Nc1ccc(Cl)c(C(F)F)c1
CC50 at 120 h [9]: 30.1 µM | EC50 [11]: > 3.3 µM

Now those with a lower EC50 [11], led by results:

Tmax [1]: 1.67 h | half-life at 1 µM [2]: 0.867 h | remaining at 0.5 h, 1 µM [3]: 67.9% | IC50 [4]: > 100 µM | AUC(0-inf) [5]: 2500 ng·h/mL | half-life [6]: 1.22 h | IC50 [8]: 25 µM | Vd [10]: 2.88 L/kg | EC50 [11]: 0.3 µM | AUC(0-t) [12]: 2450 ng·h/mL | IC50 [13]: 29.3 µM | IC50 [14]: 18.3 µM | Activity [15]: Active | fraction unbound at 4 h, 5 µM [16]: 0.073 | Cmax [17]: 480 ng/mL | IC50 [18]: 41 µM | Activity [19]: Active | remaining at 0.5 h, 1 µM [20]: 68.1% | Activity [21]: Active | Activity [22]: Active | half-life at 1 µM [23]: 1.24 h | inhibition [24]: Tde | AUC(0-t) [25]: 2080 ng·h/mL | remaining at 4 h, 5 µM [26]: 93.6% | half-life [27]: 3.84 h | fraction unbound at 4 h, 5 µM [28]: 0.035 | AUC(0-inf) [29]: 2100 ng·h/mL | bioavailability [30]: 84.2% | clearance [31]: 34.2 mL/min/kg | remaining at 4 h, 5 µM [32]: 84.6%
Structure (SMILES): Nc1cc(F)c(S(=O)(=O)N2CCC(O)CC2)cc1C(=O)Nc1ccc(F)c(F)c1
IC50 [7]: 50 µM | CC50 at 120 h [9]: 16 µM | selectivity ratio [33]: 53.3

EC50 [11]: 1.04 µM
Structure (SMILES): O=C(Nc1cc(F)c(F)c(F)c1)c1ccc(F)c(S(=O)(=O)N2CCC(O)CC2)c1
CC50 at 120 h [9]: 8.6 µM | selectivity ratio [33]: 8.3

Tmax [1]: 1.33 h | half-life at 1 µM [2]: 0.488 h | remaining at 0.5 h, 1 µM [3]: 54.1% | IC50 [4]: 45.5 µM | AUC(0-inf) [5]: 2330 ng·h/mL | half-life [6]: 2.55 h | IC50 [8]: 25.2 µM | Vd [10]: 3.59 L/kg | EC50 [11]: 0.29 µM | AUC(0-t) [12]: 2310 ng·h/mL | IC50 [13]: 26.7 µM | IC50 [14]: 19 µM | fraction unbound at 4 h, 5 µM [16]: 0.108 | Cmax [17]: 280 ng/mL | IC50 [18]: 20.8 µM | remaining at 0.5 h, 1 µM [20]: 40.5% | half-life at 1 µM [23]: 0.51 h | AUC(0-t) [25]: 1150 ng·h/mL | remaining at 4 h, 5 µM [26]: 100% | half-life [27]: 5.16 h | fraction unbound at 4 h, 5 µM [28]: 0.029 | AUC(0-inf) [29]: 1230 ng·h/mL | bioavailability [30]: 49.9% | clearance [31]: 36 mL/min/kg | remaining at 4 h, 5 µM [32]: 99.6%
Structure (SMILES): Nc1cc(F)c(S(=O)(=O)N2CCC(O)CC2)cc1C(=O)Nc1ccc(F)c(C(F)F)c1
IC50 [7]: > 10 µM | CC50 at 120 h [9]: 47.5 µM | selectivity ratio [33]: 164

EC50 [11]: 0.83 µM
Structure (SMILES): Nc1cc(F)c(S(=O)(=O)N2CCC(O)CC2)cc1C(=O)Nc1cccc(F)c1
CC50 at 120 h [9]: 29.3 µM | selectivity ratio [33]: 35.3

EC50 [11]: 0.27 µM
Structure (SMILES): Nc1cc(F)c(S(=O)(=O)N2CCC(O)CC2)cc1C(=O)Nc1cc(F)c(F)c(F)c1
CC50 at 120 h [9]: 19.7 µM | selectivity ratio [33]: 73
